From ChEMBL document CHEMBL1806428, “Design and synthesis of spiro derivatives of parthenin as novel anti-cancer agents” (Eur J Med Chem, 2011)
Where “and” joins values, the source holds several entries; their conditions need not be identical. Equal values may be shown once.

Tests used:
[1] = Partition coefficient, log P of the compound; assay type: physicochemical; details: octanol/water
DU-145 = test: Cytotoxicity against human DU145 cells assessed as cell growth after 48 hrs by sulforhodamine B assay; assay type: functional, cell-based
Method in brief: (§1)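 Log-phase cells seeded at 10^4/well and allowed to attach for 24 h at 37 °C, 5% CO2. Exposed for 48 h to 0.1–100 (1:10 serial dilutions), four replicate wells per condition. Fixed with cold 50% TCA for 1 h at 4 °C, stained with sulforhodamine B, dye dissolved in Tris, OD read at 540 nm. Blank-subtracted growth expressed relative to untreated cells (100%); IC50 reported.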

SW-620 = test: Cytotoxicity against human SW620 cells assessed as cell growth after 48 hrs by sulforhodamine B assay; assay type: functional, cell-based; method in brief: as §1
PC-3 = test: Cytotoxicity against human PC3 cells assessed as cell growth after 48 hrs by sulforhodamine B assay; assay type: functional, cell-based; method in brief: as §1

## C[C@H]1CC[C@@H]2[C@@H](OC(=O)[C@]23CC(c2ccc(Br)cc2)N(c2ccccc2)O3)[C@]2(C)C(=O)C=C[C@@]12O (mixture of isomers)
[1]
  logP: 4

## C[C@H]1CC[C@@H]2[C@@H](OC(=O)[C@]23CC(c2ccc(C#N)cc2)N(c2ccccc2)O3)[C@]2(C)C(=O)C=C[C@@]12O (mixture of isomers)
[1]
  logP: 2.94

## C[C@H]1CC[C@@H]2[C@@H](OC(=O)[C@]23CC(c2ccccc2Cl)N(c2ccccc2)O3)[C@]2(C)C(=O)C=C[C@@]12O (mixture of isomers)
[1]
  logP: 3.87

## C[C@H]1CC[C@@H]2[C@@H](OC(=O)[C@]23CC(c2c(F)cccc2F)N(c2ccccc2)O3)[C@]2(C)C(=O)C=C[C@@]12O (mixture of isomers)
[1]
  logP: 3.42

## C[C@H]1CC[C@@H]2[C@@H](OC(=O)[C@]23CC(c2ccc(F)cc2)N(c2ccccc2)O3)[C@]2(C)C(=O)C=C[C@@]12O (mixture of isomers)
[1]
  logP: 3.35

## COc1cccc(C2C[C@@]3(ON2c2ccccc2)C(=O)O[C@@H]2[C@H]3CC[C@H](C)[C@]3(O)C=CC(=O)[C@@]23C)c1 (mixture of isomers)
[1]
  logP: 3.25

## C[C@H]1CC[C@@H]2[C@@H](OC(=O)[C@]23CC(c2ccccc2)N(c2ccccc2)O3)[C@]2(C)C(=O)C=C[C@@]12O (mixture of isomers)
[1]
  logP: 3.19

## C[C@H]1CC[C@@H]2[C@@H](OC(=O)[C@]23CC(c2cccc(F)c2)N(c2ccccc2)O3)[C@]2(C)C(=O)C=C[C@@]12O (mixture of isomers)
[1]
  logP: 3.35

## C[C@H]1CC[C@@H]2[C@@H](OC(=O)[C@]23CC(c2ccc(Cl)cc2)N(c2ccccc2)O3)[C@]2(C)C(=O)C=C[C@@]12O (mixture of isomers)
[1]
  logP: 3.87

## C[C@H]1CC[C@@H]2[C@@H](OC(=O)[C@]23CC(c2c(F)c(F)c(F)c(F)c2F)N(c2ccccc2)O3)[C@]2(C)C(=O)C=C[C@@]12O (mixture of isomers)
[1]
  logP: 3.72

## COc1ccc(C2C[C@@]3(ON2c2ccccc2)C(=O)O[C@@H]2[C@H]3CC[C@H](C)[C@]3(O)C=CC(=O)[C@@]23C)cc1Br (mixture of isomers)
[1]
  logP: 3.98

## C[C@H]1CC[C@@H]2[C@@H](OC(=O)[C@]23CC(c2ccc([N+](=O)[O-])cc2)N(c2ccccc2)O3)[C@]2(C)C(=O)C=C[C@@]12O (mixture of isomers)
[1]
  logP: 3.15

## C[C@H]1CC[C@@H]2[C@@H](OC(=O)[C@]23CC(c2cccc(Cl)c2)N(c2ccccc2)O3)[C@]2(C)C(=O)C=C[C@@]12O (mixture of isomers)
[1]
  logP: 3.87

## Cc1ccc(C2C[C@@]3(ON2c2ccccc2)C(=O)O[C@@H]2[C@H]3CC[C@H](C)[C@]3(O)C=CC(=O)[C@@]23C)cc1 (mixture of isomers)
[1]
  logP: 3.64

## C[C@H]1CC[C@@H]2[C@@H](OC(=O)[C@]23CC(c2cccc(F)c2)N(c2ccccc2)O3)[C@]2(C)C(=O)C=C[C@@]12O (some centres not stated)
DU-145; Homo sapiens, DU-145, 48 h
  IC50: 5 µM
DU-145; du-145
  IC50: 8.1 µM
SW-620; Homo sapiens, SW-620, 48 h
  IC50: 4.8 µM
SW-620; sw-620
  IC50: 5.1 µM
PC-3; Homo sapiens, PC-3, 48 h
  IC50: 4.8 µM
PC-3; pc-3
  IC50: 9 µM

## C[C@H]1CC[C@@H]2[C@@H](OC(=O)[C@]23CC(c2ccc(Br)cc2)N(c2ccccc2)O3)[C@]2(C)C(=O)C=C[C@@]12O (some centres not stated)
DU-145; Homo sapiens, DU-145, 48 h
  IC50: 5.3 µM
DU-145; du-145
  IC50: 4.2 µM
SW-620; Homo sapiens, SW-620, 48 h
  IC50: 6.7 µM
SW-620; sw-620
  IC50: 8.1 µM
PC-3; pc-3
  IC50: 5.8 µM and 2.3 µM

## Cc1ccc(C2C[C@@]3(ON2c2ccccc2)C(=O)O[C@@H]2[C@H]3CC[C@H](C)[C@]3(O)C=CC(=O)[C@@]23C)cc1 (some centres not stated)
DU-145; Homo sapiens, DU-145, 48 h
  IC50: 8.1 µM
DU-145; du-145
  IC50: 6.3 µM
SW-620; Homo sapiens, SW-620, 48 h
  IC50: 8.7 µM
SW-620; sw-620
  IC50: 9 µM
PC-3; Homo sapiens, PC-3, 48 h
  IC50: 8.5 µM
PC-3; pc-3
  IC50: 9.1 µM

## C[C@H]1CC[C@@H]2[C@@H](OC(=O)[C@]23CC(c2c(Cl)cccc2Cl)N(c2ccccc2)O3)[C@]2(C)C(=O)C=C[C@@]12O (some centres not stated)
DU-145; Homo sapiens, DU-145, 48 h
  IC50: 9 µM
DU-145; du-145
  IC50: 6.3 µM
SW-620; Homo sapiens, SW-620, 48 h
  IC50: 3 µM
SW-620; sw-620
  IC50: 5 µM
PC-3; Homo sapiens, PC-3, 48 h
  IC50: 2.4 µM
PC-3; pc-3
  IC50: 4.2 µM
